Each structure is given as a SMILES string. Positions of bridges follow the written chain, without caps; N, C: chain ends. Residues, ends and D or L forms follow the SMILES beside them.

Sodium channel protein type 5 subunit alpha, sequence (Q14524 whole entry): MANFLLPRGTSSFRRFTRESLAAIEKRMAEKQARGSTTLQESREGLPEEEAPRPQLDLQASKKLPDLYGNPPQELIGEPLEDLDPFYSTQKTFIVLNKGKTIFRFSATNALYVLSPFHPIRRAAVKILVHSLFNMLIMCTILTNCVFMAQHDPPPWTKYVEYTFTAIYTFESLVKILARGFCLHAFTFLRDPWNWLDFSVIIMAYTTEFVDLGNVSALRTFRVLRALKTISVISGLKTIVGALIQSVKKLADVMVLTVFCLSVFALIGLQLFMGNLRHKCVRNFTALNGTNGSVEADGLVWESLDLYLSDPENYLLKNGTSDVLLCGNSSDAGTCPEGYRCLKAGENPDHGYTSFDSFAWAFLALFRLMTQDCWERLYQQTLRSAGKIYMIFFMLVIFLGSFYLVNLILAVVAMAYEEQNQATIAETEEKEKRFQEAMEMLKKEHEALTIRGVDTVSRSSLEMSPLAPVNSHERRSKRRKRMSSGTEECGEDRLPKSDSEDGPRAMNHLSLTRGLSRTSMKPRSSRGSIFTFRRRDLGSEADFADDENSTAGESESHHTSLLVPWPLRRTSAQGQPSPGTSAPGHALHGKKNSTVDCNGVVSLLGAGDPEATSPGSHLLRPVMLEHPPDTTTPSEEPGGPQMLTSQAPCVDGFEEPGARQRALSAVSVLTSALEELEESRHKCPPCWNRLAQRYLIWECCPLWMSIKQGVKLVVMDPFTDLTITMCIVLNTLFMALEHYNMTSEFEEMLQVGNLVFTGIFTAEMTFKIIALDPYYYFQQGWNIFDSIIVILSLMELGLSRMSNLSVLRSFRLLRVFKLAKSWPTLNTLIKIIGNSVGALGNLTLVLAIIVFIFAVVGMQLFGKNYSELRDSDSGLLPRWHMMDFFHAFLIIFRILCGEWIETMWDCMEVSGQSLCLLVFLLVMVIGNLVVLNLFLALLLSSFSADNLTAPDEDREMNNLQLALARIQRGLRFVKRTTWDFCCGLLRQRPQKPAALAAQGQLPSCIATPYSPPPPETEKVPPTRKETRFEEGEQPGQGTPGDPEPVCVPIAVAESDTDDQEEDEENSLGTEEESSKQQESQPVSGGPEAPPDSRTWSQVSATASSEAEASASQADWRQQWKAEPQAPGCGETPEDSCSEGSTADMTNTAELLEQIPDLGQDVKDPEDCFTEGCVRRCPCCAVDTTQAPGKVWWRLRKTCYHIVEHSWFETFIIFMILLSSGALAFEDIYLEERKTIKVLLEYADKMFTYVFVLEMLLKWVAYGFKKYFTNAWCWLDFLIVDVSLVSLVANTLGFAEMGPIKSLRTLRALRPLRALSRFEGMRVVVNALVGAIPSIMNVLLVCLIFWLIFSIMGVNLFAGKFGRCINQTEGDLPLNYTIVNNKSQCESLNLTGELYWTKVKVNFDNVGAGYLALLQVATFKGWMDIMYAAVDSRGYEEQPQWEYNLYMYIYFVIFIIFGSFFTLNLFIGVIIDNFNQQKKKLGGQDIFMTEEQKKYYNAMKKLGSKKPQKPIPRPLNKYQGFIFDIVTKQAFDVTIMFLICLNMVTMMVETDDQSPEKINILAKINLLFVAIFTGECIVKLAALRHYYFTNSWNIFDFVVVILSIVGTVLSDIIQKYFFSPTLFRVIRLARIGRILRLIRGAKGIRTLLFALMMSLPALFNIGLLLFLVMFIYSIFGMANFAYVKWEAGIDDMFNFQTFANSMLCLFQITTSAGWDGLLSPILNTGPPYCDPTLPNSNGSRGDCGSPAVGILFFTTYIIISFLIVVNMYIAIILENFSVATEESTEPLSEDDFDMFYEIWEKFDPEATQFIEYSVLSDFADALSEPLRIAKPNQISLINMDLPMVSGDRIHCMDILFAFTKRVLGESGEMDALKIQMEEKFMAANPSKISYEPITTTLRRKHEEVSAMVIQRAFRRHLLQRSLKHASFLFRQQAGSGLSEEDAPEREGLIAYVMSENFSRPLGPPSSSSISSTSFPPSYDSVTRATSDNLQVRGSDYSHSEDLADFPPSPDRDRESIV

In the experiment the target is Sodium channel protein type 5 subunit alpha (Homo sapiens, UniProt Q14524). Briefly: Inhibition of human Nav1.5 expressed in HEK293 cells assessed as inward peak current by ion-works quattro patch clamp electrophysiology method. In kind it is cell-based. In a few lines:
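Stable HEK293 line expressing human NaV1.5, recorded by population patch clamp on the IonWorks Quattro.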
Turning to `CC[C@H](C)[C@@H]1NC(=O)[C@@H]2CSSC[C@@H]3NC(=O)[C@H](C(C)C)NC(=O)[C@H](CC(C)C)NC(=O)[C@H](CC(N)=O)NC(=O)[C@@H]4CCCN4C(=O)[C@H](CCCNC(=N)N)NC(=O)[C@H](CSSC[C@H](NC(=O)[C@@H](N)CC(=O)O)C(=O)N[C@@H](CC(C)C)C(=O)NCC(=O)N[C@@H](Cc4ccccc4)C(=O)N[C@@H](Cc4cccc5ccccc45)C(=O)N[C@@H](CCCNC(=N)N)C(=O)N[C@@H](CCCCN)C(=O)N2)NC(=O)[C@H](CSSC[C@@H](C(=O)N[C@@H](CCCCN)C(=O)N[C@@H](Cc2ccc(O)cc2)C(=O)N[C@H](C(=O)N[C@@H](Cc2ccccc2)C(N)=O)C(C)C)NC(=O)[C@H](Cc2c[nH]c4ccccc24)NC(=O)[C@H](CCCCN)NC(=O)[C@H](Cc2cnc[nH]2)NC(=O)[C@H]([C@@H](C)O)NC(=O)[C@H](CCCNC(=N)N)NC(=O)[C@H](CO)NC3=O)NC(=O)[C@H](CCCCN)NC(=O)[C@H](CC(=O)O)NC(=O)[C@H](CC(N)=O)NC(=O)[C@H](CC(=O)O)NC(=O)[C@@H]2CCCN2C1=O`, the IC50 turned out to be 2.3 µM.

Take `CC[C@H](C)[C@@H]1NC(=O)[C@@H]2CSSC[C@@H]3NC(=O)[C@H](C(C)C)NC(=O)[C@H](CC(C)C)NC(=O)[C@H](CC(N)=O)NC(=O)[C@@H]4CCCN4C(=O)[C@H](CCCNC(=N)N)NC(=O)[C@H](CSSC[C@H](NC(=O)[C@@H](N)CC(=O)O)C(=O)N[C@@H](CC(C)C)C(=O)NCC(=O)N[C@@H](Cc4ccccc4)C(=O)N[C@@H](CCSC)C(=O)N[C@@H](CCCNC(=N)N)C(=O)N[C@@H](CCCCN)C(=O)N2)NC(=O)[C@H](CSSC[C@@H](C(=O)N[C@@H](CCCCN)C(=O)N[C@@H](Cc2ccc(O)cc2)C(=O)N[C@H](C(=O)N[C@@H](Cc2ccccc2)C(=O)N[C@@H](CCCCN)C(N)=O)C(C)C)NC(=O)[C@H](Cc2c[nH]c4ccccc24)NC(=O)[C@H](CCCCN)NC(=O)[C@H](Cc2cnc[nH]2)NC(=O)[C@H]([C@@H](C)O)NC(=O)[C@H](CCCNC(=N)N)NC(=O)[C@H](CO)NC3=O)NC(=O)[C@H](CCCCN)NC(=O)[C@H](CC(=O)O)NC(=O)[C@H](CC(N)=O)NC(=O)[C@H](CC(=O)O)NC(=O)[C@@H]2CCCN2C1=O`: the IC50 was more than 5 µM.

As to `CC[C@H](C)[C@@H]1NC(=O)[C@@H]2CSSC[C@@H]3NC(=O)[C@H](C(C)C)NC(=O)[C@H](CC(C)C)NC(=O)[C@H](CC(N)=O)NC(=O)[C@@H]4CCCN4C(=O)[C@H](CCCNC(=N)N)NC(=O)[C@H](CSSC[C@H](NC(=O)[C@@H](N)CC(=O)O)C(=O)N[C@@H](CC(C)C)C(=O)NCC(=O)N[C@@H](Cc4ccccc4)C(=O)N[C@@H](CCSC)C(=O)N[C@@H](CCCNC(=N)N)C(=O)N[C@@H](CCCCN)C(=O)N2)NC(=O)[C@H](CSSC[C@@H](C(=O)N[C@@H](CCCCN)C(=O)N[C@@H](Cc2ccc(O)cc2)C(=O)N[C@H](C(=O)N[C@@H](Cc2ccccc2)C(=O)N[C@@H](CCC(=O)O)C(N)=O)C(C)C)NC(=O)[C@H](Cc2c[nH]c4ccccc24)NC(=O)[C@H](CCCCN)NC(=O)[C@H](Cc2c[nH]cn2)NC(=O)[C@H]([C@@H](C)O)NC(=O)[C@H](CCCNC(=N)N)NC(=O)[C@H](CO)NC3=O)NC(=O)[C@H](CCCCN)NC(=O)[C@H](CC(=O)O)NC(=O)[C@H](CC(N)=O)NC(=O)[C@H](CC(=O)O)NC(=O)[C@@H]2CCCN2C1=O`, the IC50 is more than 5 µM.

For the compound `CSCC[C@@H]1NC(=O)[C@H](Cc2ccccc2)NC(=O)CNC(=O)[C@H](CC(C)C)NC(=O)[C@@H](NC(=O)[C@@H](N)CC(=O)O)CSSC[C@@H]2NC(=O)[C@@H]3CSSC[C@@H](C(=O)N[C@@H](CCCCN)C(=O)N[C@@H](Cc4ccc(O)cc4)C(=O)N[C@H](C(=O)N[C@@H](Cc4ccccc4)C(N)=O)C(C)C)NC(=O)[C@H](Cc4c[nH]c5ccccc45)NC(=O)[C@H](CCCCN)NC(=O)[C@H](Cc4cnc[nH]4)NC(=O)[C@H]([C@@H](C)O)NC(=O)[C@H](CCCNC(=N)N)NC(=O)[C@H](CO)NC(=O)[C@H](CSSC[C@H](NC(=O)[C@H](CCCCN)NC(=O)[C@H](CCCNC(=N)N)NC1=O)C(=O)N[C@@H](Cc1ccccn1)C(=O)N1CCC[C@H]1C(=O)N[C@@H](CC(=O)O)C(=O)N[C@@H](CC(N)=O)C(=O)N[C@@H](CC(=O)O)C(=O)N[C@@H](CCCCN)C(=O)N3)NC(=O)[C@H](C(C)C)NC(=O)[C@H](CC(C)C)NC(=O)[C@H](CC(N)=O)NC(=O)[C@@H]1CCCN1C(=O)[C@H](CCCNC(=N)N)NC2=O`, the IC50 was more than 5 µM.

Turning to `CSCC[C@@H]1NC(=O)[C@H](Cc2ccccc2)NC(=O)CNC(=O)[C@H](CC(C)C)NC(=O)[C@@H](NC(=O)[C@@H](N)CC(=O)O)CSSC[C@@H]2NC(=O)[C@@H]3CSSC[C@@H](C(=O)N[C@@H](CCCCN)C(=O)N[C@@H](Cc4ccc(O)cc4)C(=O)N[C@H](C(=O)N[C@@H](Cc4ccccc4)C(N)=O)C(C)C)NC(=O)[C@H](Cc4c[nH]c5ccccc45)NC(=O)[C@H](CCCCN)NC(=O)[C@H](Cc4cnc[nH]4)NC(=O)[C@H]([C@@H](C)O)NC(=O)[C@H](CCCNC(=N)N)NC(=O)[C@H](CO)NC(=O)[C@H](CSSC[C@H](NC(=O)[C@H](CCCCN)NC(=O)[C@H](CCCNC(=N)N)NC1=O)C(=O)N[C@@H](Cc1ccc(C(=O)O)cc1)C(=O)N1CCC[C@H]1C(=O)N[C@@H](CC(=O)O)C(=O)N[C@@H](CC(N)=O)C(=O)N[C@@H](CC(=O)O)C(=O)N[C@@H](CCCCN)C(=O)N3)NC(=O)[C@H](C(C)C)NC(=O)[C@H](CC(C)C)NC(=O)[C@H](CC(N)=O)NC(=O)[C@@H]1CCCN1C(=O)[C@H](CCCNC(=N)N)NC2=O`, the IC50 was more than 4.8 µM.

With `CC[C@H](C)[C@@H]1NC(=O)[C@@H]2CSSC[C@@H]3NC(=O)[C@H](C(C)C)NC(=O)[C@H](CC(C)C)NC(=O)[C@H](CC(N)=O)NC(=O)[C@@H]4CCCN4C(=O)[C@H](CCCNC(=N)N)NC(=O)[C@H](CSSC[C@H](NC(=O)[C@@H](N)CC(=O)O)C(=O)N[C@@H](CC(C)C)C(=O)NCC(=O)N[C@@H](Cc4cccc5ccccc45)C(=O)N[C@@H](CCSC)C(=O)N[C@@H](CCCNC(=N)N)C(=O)N[C@@H](CCCCN)C(=O)N2)NC(=O)[C@H](CSSC[C@@H](C(=O)N[C@@H](CCCCN)C(=O)N[C@@H](Cc2ccc(O)cc2)C(=O)N[C@H](C(=O)N[C@@H](Cc2ccccc2)C(N)=O)C(C)C)NC(=O)[C@H](Cc2c[nH]c4ccccc24)NC(=O)[C@H](CCCCN)NC(=O)[C@H](Cc2c[nH]cn2)NC(=O)[C@H]([C@@H](C)O)NC(=O)[C@H](CCCNC(=N)N)NC(=O)[C@H](CO)NC3=O)NC(=O)[C@H](CCCCN)NC(=O)[C@H](CC(=O)O)NC(=O)[C@H](CC(N)=O)NC(=O)[C@H](CC(=O)O)NC(=O)[C@@H]2CCCN2C1=O`, the IC50 is more than 5 µM.

As for `CC[C@H](C)[C@@H]1NC(=O)[C@@H]2CSSC[C@@H]3NC(=O)[C@H](C(C)C)NC(=O)[C@H](CC(C)C)NC(=O)[C@H](CC(N)=O)NC(=O)[C@@H]4CCCN4C(=O)[C@H](CCCNC(=N)N)NC(=O)[C@H](CSSC[C@H](NC(=O)[C@H](CC(=O)O)NC(=O)[C@@H](N)CCCNC(=N)N)C(=O)N[C@@H](CC(C)C)C(=O)NCC(=O)N[C@@H](Cc4ccccc4)C(=O)N[C@@H](CCSC)C(=O)N[C@@H](CCCNC(=N)N)C(=O)N[C@@H](CCCCN)C(=O)N2)NC(=O)[C@H](CSSC[C@@H](C(=O)N[C@@H](CCCCN)C(=O)N[C@@H](Cc2ccc(O)cc2)C(=O)N[C@H](C(=O)N[C@@H](Cc2ccccc2)C(N)=O)C(C)C)NC(=O)[C@H](Cc2c[nH]c4ccccc24)NC(=O)[C@H](CCCCN)NC(=O)[C@H](Cc2cnc[nH]2)NC(=O)[C@H]([C@@H](C)O)NC(=O)[C@H](CCCNC(=N)N)NC(=O)[C@H](CO)NC3=O)NC(=O)[C@H](CCCCN)NC(=O)[C@H](CC(=O)O)NC(=O)[C@H](CC(N)=O)NC(=O)[C@H](CC(=O)O)NC(=O)[C@@H]2CCCN2C1=O`, the concentration for half-maximal inhibition (IC50) is more than 5 µM.

Regarding `CC[C@H](C)[C@@H]1NC(=O)[C@@H]2CSSC[C@@H]3NC(=O)[C@H](C(C)C)NC(=O)[C@H](CC(C)C)NC(=O)[C@H](CC(N)=O)NC(=O)[C@@H]4CCCN4C(=O)[C@H](CCCNC(=N)N)NC(=O)[C@H](CSSC[C@H](NC(=O)[C@@H](N)CC(=O)O)C(=O)N[C@@H](CC(C)C)C(=O)N[C@@H](CCC(=O)O)C(=O)N[C@@H](Cc4ccccc4)C(=O)N[C@@H](CCSC)C(=O)N[C@@H](CCCNC(=N)N)C(=O)N[C@@H](CCCCN)C(=O)N2)NC(=O)[C@H](CSSC[C@@H](C(=O)N[C@@H](CCCCN)C(=O)N[C@@H](Cc2ccc(O)cc2)C(=O)N[C@H](C(=O)N[C@@H](Cc2ccccc2)C(N)=O)C(C)C)NC(=O)[C@H](Cc2c[nH]c4ccccc24)NC(=O)[C@H](CCCCN)NC(=O)[C@H](Cc2cnc[nH]2)NC(=O)[C@H]([C@@H](C)O)NC(=O)[C@H](CCCNC(=N)N)NC(=O)[C@H](CO)NC3=O)NC(=O)[C@H](CCCCN)NC(=O)[C@H](CC(=O)O)NC(=O)[C@H](CC(N)=O)NC(=O)[C@H](CC(=O)O)NC(=O)[C@@H]2CCCN2C1=O` (H-DCLEFMRKCIPDNDKCCRPNLVCSRTHKWCKYVF-NH2; disulfide 2-17, 9-23, 16-30), the 50% inhibitory concentration (IC50) was more than 5 µM.

Take `CC[C@H](C)[C@@H]1NC(=O)[C@@H]2CSSC[C@@H]3NC(=O)[C@H](C(C)C)NC(=O)[C@H](CC(C)C)NC(=O)[C@H](CC(N)=O)NC(=O)[C@@H]4CCCN4C(=O)[C@H](CCCNC(=N)N)NC(=O)[C@H](CSSC[C@H](NC(=O)[C@@H](N)CC(=O)O)C(=O)N[C@@H](CC(C)C)C(=O)NCC(=O)N[C@@H](Cc4ccccc4)C(=O)N[C@@H](CCC(=O)O)C(=O)N[C@@H](CCCNC(=N)N)C(=O)N[C@@H](CCCCN)C(=O)N2)NC(=O)[C@H](CSSC[C@@H](C(=O)N[C@@H](CCCCN)C(=O)N[C@@H](Cc2ccc(O)cc2)C(=O)N[C@H](C(=O)N[C@@H](Cc2ccccc2)C(N)=O)C(C)C)NC(=O)[C@H](Cc2c[nH]c4ccccc24)NC(=O)[C@H](CCCCN)NC(=O)[C@H](Cc2cnc[nH]2)NC(=O)[C@H]([C@@H](C)O)NC(=O)[C@H](CCCNC(=N)N)NC(=O)[C@H](CO)NC3=O)NC(=O)[C@H](CCCCN)NC(=O)[C@H](CC(=O)O)NC(=O)[C@H](CC(N)=O)NC(=O)[C@H](CC(=O)O)NC(=O)[C@@H]2CCCN2C1=O` (H-DCLGFERKCIPDNDKCCRPNLVCSRTHKWCKYVF-NH2; disulfide 2-17, 9-23, 16-30): the IC50 is more than 5 µM.

The values above are taken from ChEMBL document CHEMBL3797186, “Single Residue Substitutions That Confer Voltage-Gated Sodium Ion Channel Subtype Selectivity in the NaV1.7 Inhibitory Peptide GpTx-1” (J Med Chem, 2016).
